Data published in PubChem BioAssay AID624466 (The Scripps Research Institute Molecular Screening Center, 2012).
The whole screen tested about 360,000 compounds, of which about 5,400 (1.5%) were called active. The list comes from a sample in which actives are over-represented; it also holds similar structures and randomly drawn compounds. A number with no mark means an inactive call.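 Rule for the calls: active = inhibition above a per-plate cutoff, the mean inhibition of test compounds on that plate plus 3 SD (cut at about 49% in these data); inactive = the rest.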

What follows are compounds tested against Trace amine-associated receptor 1 (Homo sapiens) (UniProt Q96RJ0) (assay: human TAAR1 antagonists, primary screen, Fluo-8 calcium fluorescence, CHO RD-HGA16 cells (AID 624466;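 note: 0% = DMSO plus EC80 beta-PEA response and 100% = DMSO alone without agonist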)). Settings: CHO RD-HGA16 TAAR1, Fluo-8 calcium fluorescence, antagonist; at 3 µM; stronger effect = higher value.
Outline: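 Assay system: CHO-derived RD-HGA16 cells stably expressing human TAAR1 plus Gα16. Timing: 140 s kinetic read after compound, 140 s after agonist. Technique: kinetic Fluo-8 calcium fluorescence measurement. Measure: % inhibition of agonist calcium response.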

Chain of Trace amine-associated receptor 1 (Homo sapiens) (Q96RJ0 whole entry, looked up): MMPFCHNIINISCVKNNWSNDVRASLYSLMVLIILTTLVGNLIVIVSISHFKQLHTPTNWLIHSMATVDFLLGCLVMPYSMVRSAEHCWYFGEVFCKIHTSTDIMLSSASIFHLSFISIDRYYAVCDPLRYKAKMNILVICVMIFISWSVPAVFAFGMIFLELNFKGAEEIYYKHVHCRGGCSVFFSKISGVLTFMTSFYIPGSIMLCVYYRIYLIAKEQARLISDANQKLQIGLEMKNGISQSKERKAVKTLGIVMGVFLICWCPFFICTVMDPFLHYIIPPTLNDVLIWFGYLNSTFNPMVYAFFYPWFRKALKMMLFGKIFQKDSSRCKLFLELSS

First: Cc1ccc(S(=O)(=O)N2CC3C(=O)C[C@@H](c4ccccc4Cl)N(S(=O)(=O)c4ccc(C)cc4)C3CC2c2ccccc2)cc1 (stereo not given in full)
Second: Cc1ccc(-c2nn(-c3ccccc3)cc2C(=O)Nc2cccc(S(=O)(=O)N3CCOCC3)c2)cc1
The inhibition of the first is lower: 2.68% for the first, 11% for the second.

Going from `COC(=O)c1cc2c(c3c4cc(F)ccc4n(S(=O)(=O)c4ccccc4)c13)C(=O)N(Cc1ccccc1OC)C2` to `COc1ccc(CNC(=O)COC(=O)c2c(C)nn(-c3ccccc3)c2C)cc1OC`, the inhibition falls from -0.96% to -1.94%.

Going from `O=C(C(=O)N1CCC(CNC(=O)c2cccnc2Cl)CC1)c1cccs1` to `NC(=O)C1CCN(C(=O)c2cn(-c3ccccc3)nc2-c2cccnc2)CC1`, the inhibition rises from -12.2% to -9.79%.

Going from `COc1ccc(CNC(=O)COc2cccnc2[N+](=O)[O-])cc1` to `COc1ccc(CNC(=O)COC(=O)c2sccc2C)cc1OC`, the inhibition falls from -4.68% to -9.87%.

Compared with `Cc1ccc(-c2c(N)nc3ncccn23)cc1`, `Cc1ccc(-c2nn(-c3ccccc3)cc2C(=O)NCCCN2CCCC2=O)cc1` is higher in inhibition: -8.72% for the first, -7.1% for the second.

Going from `COCCn1c(C)cc(C(=O)CSc2nnc(C3CC3)n2C2CC2)c1C` to `Cc1c(C)n2c(SCC(=O)N3CCCC3)nnc2[nH]c1=O`, the inhibition falls from 10.2% to -9.03%.

Compared with `Nc1nc2c(Br)ccc(Br)c2cc1C(=O)NCCc1ccccc1`, `O=C(NCCc1ccccc1)C1CC1` is higher in inhibition: -14% for the first, 1.61% for the second.

Going from `O=C(NNS(=O)(=O)c1ccc(F)cc1)C1CCCCC1` to `Cc1ccc(/C=C/C(=O)Nc2cc(S(=O)(=O)N3CCCCCC3)ccc2OCC(F)(F)F)o1`, the inhibition rises from -20.9% to -13.9%.

Compared with `O=C(CN1CCCSc2ccccc21)N1CCN(S(=O)(=O)c2ccccc2)CC1`, `O=C(CN1CCN(S(=O)(=O)c2cccc(Cl)c2)CC1)N1CCCCC1` is lower in inhibition: 18.8% for the first, 6.11% for the second.

First: Cc1ccccc1C(=O)N[C@H](C(=O)N1CCC[C@H]1C(=O)NCc1ccccc1)C(C)C
Second: Nc1nc2c(ncn2[C@@H]2O[C@H](C(=O)N[C@@H](Cc3ccccc3)C(=O)NCc3ccccc3)[C@@H](O)[C@H]2O)c(=O)[nH]1
The inhibition of the first is higher: 14.4% for the first, -6.97% for the second.

First: O=C(NC1CCCC1)C1c2ccccc2OCC(=O)N1CC(F)(F)F (stereo not given)
Second: Nc1nc2c(ncn2[C@@H]2O[C@H](C(=O)N[C@H](Cc3ccccc3)C(=O)NCC3CCCCC3)[C@@H](O)[C@H]2O)c(=O)[nH]1
The inhibition of the first is higher: 4.73% for the first, -12.4% for the second.

Compared with `CCOc1ccccc1N1CN(Cc2ccccc2)CNC1=S`, `COCc1[nH]nc2c1C(c1ccccc1)N(c1ccccc1)C2=O` (stereo not given) is lower in inhibition: -9.06% for the first, -20.8% for the second.

Going from `COc1ccc2[nH]cc(CCN3C(=O)c4ccc(C(=O)O)cc4C3=O)c2c1` to `COc1ccc(CNC(=O)[C@H](Cc2c[nH]c3ccccc23)NC(C)=O)cc1OC`, the inhibition rises from -11.2% to -1.22%.

Going from `COc1ccc(NS(=O)(=O)c2ccc(Oc3c(C#N)cccc3C#N)cc2)cc1` to `COc1ccc(NC(=O)[C@H](NC(=O)[C@@H]2Cc3ccccc3CN2)c2ccccc2)cc1`, the inhibition falls from 38.8% to -18%.

First: Cc1cccc(OCC(O)Cn2c(=N)n(CCN3CCOCC3)c3ccccc32)c1 (stereo not given)
Second: O=C(NCCCN1CCOCC1)c1cn(-c2ccccc2)nc1-c1ccc(F)cc1
The inhibition of the first is lower: -7.65% for the first, 3.41% for the second.

Compared with `CC(C)c1ccc(OCC(O)Cn2cnc3ccccc32)cc1` (stereo not given), `O=C(O)/C=C\C(=O)Nc1ccc(OCc2ccccc2)cc1` is higher in inhibition: -0.64% for the first, 4.01% for the second.

Going from `O=C(COC(=O)CCc1nc2ccccc2c(=O)[nH]1)Nc1ccc(N2CCOCC2)cc1` to `CC(C)(C)c1ccc(NC(=O)COC(=O)CCc2nc3ccccc3c(=O)[nH]2)cc1`, the inhibition rises from 0.61% to 6.51%.

First: O=C(Cn1cncn1)N/N=C/c1c2ccccc2cc2ccccc12
Second: O=C(N/N=C/c1ccccc1O)/C(=C/c1ccccc1)CCO
The inhibition of the first is lower: -12.2% for the first, 12.2% for the second.

Going from `Cc1ccc(S(=O)(=O)N[C@H](CO)C(C)C)cc1` to `Cc1ccc(S(=O)(=O)N(c2cccc(C)c2)C2CCS(=O)(=O)C2)cc1` (stereo not given), the inhibition rises from -9.25% to -4.68%.

Compared with `NC(c1ccccc1)c1csc(NC(=O)Nc2cccc(C(F)(F)F)c2)n1` (stereo not given), `Cc1ccc(NC(=O)Nc2cc(-c3ccccc3)nn2C)cc1Cl` is lower in inhibition: 35.6% for the first, 8.7% for the second.

First: CCCC(CNC(=O)COC(=O)C1=NNC(=O)CC1)c1ccc(Cl)cc1Cl (stereo not given)
Second: CCOC(=O)[C@]12CCC=C1N(Cc1ccco1)C(=O)[C@H](CC(=O)NCc1cccc(C(F)(F)F)c1)C2
The inhibition of the first is higher: -3.84% for the first, -12.7% for the second.

Compared with `COCCCNC(=O)C1CC(=O)N(c2ccc(C)cc2)C1` (stereo not given), `COc1ccc2cc(C(=O)NCC3CCCO3)[nH]c2c1` (stereo not given) is lower in inhibition: -3.91% for the first, -16.3% for the second.

Compared with `O=C(NCCCO)c1cc2c([nH]c3ccccc32)c(-c2ccc(F)cc2)n1`, `Cc1nc2c(C(=O)NCc3cccs3)cnn2c(C)c1Cc1ccc(F)cc1` is lower in inhibition: 23.9% for the first, 9.05% for the second.

Going from `CC(=O)Nc1cccc(-c2cc(NC=O)c3ncc(-c4ccc(F)c(Cl)c4)n3c2)c1` to `CSc1ccc(C#N)cc1NC(=O)c1ccc(Cl)cc1`, the inhibition falls from 39% to -1.99%.

First: CN1CCCCC(NC(=O)C(C)(C)C)C1=O (stereo not given)
Second: CCCCNC(=O)OC1CC2CC1[C@H]1CCCCN1C2=O (stereo not given in full)
The inhibition of the first is lower: -14% for the first, -1.17% for the second.

First: COC(=O)/C=C\C(=O)Nc1cccc([N+](=O)[O-])c1
Second: COc1cccc(NC(=O)COC(=O)/C=C/c2ccco2)c1
The inhibition of the first is higher: -1.13% for the first, -14.3% for the second.

Going from `CC(C(=O)N=Nc1c(O)n(C)c2ccc(Br)cc12)n1cnc2ccccc2c1=O` (stereo not given) to `Cc1cccc(C)c1NC(=O)C(c1cccc2ccccc12)n1c(=O)c(-c2ccco2)nc2ccccc21` (stereo not given), the inhibition falls from -6.29% to -9.07%.

Going from `O=[N+]([O-])c1ccc(N2CCNCC2)cc1NCc1cccnc1` to `Cc1cccc(C)c1NC(=O)C(c1cccc(F)c1)N1CCN(C)CC1` (stereo not given), the inhibition falls from 13.4% to -12.4%.

First: COc1ccc(Cc2nnc(NC(=O)c3cc(OC)c(OC)c(OC)c3)s2)cc1OC
Second: COc1cc(OC)nc(N/N=C(\c2ccccc2)c2ccncc2)n1
The inhibition of the first is lower: -43.4% for the first, 5.98% for the second.

First: COC(=O)c1sccc1NC(=O)CCC1CCCC1
Second: COCCNC(=S)Nc1cc(S(=O)(=O)N2CCOCC2)ccc1N1CCCCC1
The inhibition of the first is higher: 15.8% for the first, -23.6% for the second.

First: O=S1(=O)CC(N2CCN(CCO)CC2)CN1Cc1cn(Cc2cccc(Cl)c2)nn1 (stereo not given)
Second: O=C(NCCN1CCOCC1)C1CCN(S(=O)(=O)c2ccccc2)CC1
The inhibition of the first is lower: -8.99% for the first, 1.73% for the second.

First: Oc1ccccc1C=NC1CCCCC1N=Cc1ccccc1O (stereo not given)
Second: C/C(=N/Nc1nc(-c2ccccc2)c(CC(=O)O)s1)c1ccccc1
The inhibition of the first is lower: 0.73% for the first, 24.8% for the second.

First: CN1C(=O)C(Br)(Br)CC1c1cccnc1 (stereo not given)
Second: COc1ccc(N/N=C2/CCCCC2=O)cc1
The inhibition of the first is higher: -9.8% for the first, -11.3% for the second.

Compared with `O=C(CSc1nnc(-c2ccco2)o1)NCC(=O)c1ccccc1`, `C/C(=N/NC(=O)CCc1ccccc1)c1ccco1` is higher in inhibition: -36% for the first, -8.62% for the second.

Going from `COC1(C2=NCCN2)COc2ccccc2O1` (stereo not given) to `Clc1ccc2nc(-c3ccccc3)nc(C(Cl)Cl)c2c1`, the inhibition rises from -15.3% to 2.4%.

Compared with `O=C(O)C1C2C=CC(O2)C1C(=O)Nc1ccccn1` (stereo not given), `CCCCCCCCN1C(=O)[C@@H](CC(=O)NCc2ccc(C)o2)C[C@@]2(C(=O)OC)C1=C[C@H](C(C)(C)C)O[C@@H]2C` is lower in inhibition: 13.6% for the first, -36.1% for the second.

For `O=C(CN1CCCSc2ccccc21)N1CCN(S(=O)(=O)c2cccc(F)c2)CC1`, the inhibition was 49.7% (active).
`COc1ccc2[nH]cc(/C=C(/C#N)S(=O)(=O)c3ccccc3)c2c1` was tested, and the inhibition was 51% (active).
For `OC(CN=c1sc2ccccc2n1CC(O)COc1ccccc1)COc1ccccc1` (stereo not given), the inhibition was 67.2% (active).
In the case of `O=C(COC(=O)CCCSc1nc2ccccc2[nH]1)Nc1ccc(Oc2ccccc2)cc1`, the inhibition is reported as 67.1% (active).
With `CC(=O)Nc1ccc(-c2csc(NC(=O)Nc3ccccc3)n2)cc1` the inhibition was 63.2% (active).
For `O=C(NCC1CCCO1)c1cc2c([nH]c3ccccc32)c(-c2ccc(F)cc2)n1` (stereo not given), the inhibition was 74.8% (active).
For `Cc1ccc(/C=C/C(=O)Nc2ccc([N+](=O)[O-])c(NC(=O)/C=C/c3ccc(C)o3)c2)o1`, the inhibition was 48.8% (active).
In the case of `COC(=O)c1sccc1NC(=O)c1cc(OC)c(OC)c(OC)c1`, the inhibition is reported as 52.3% (active).
In the case of `O=C(NN=Cc1ccccc1O)NN=Cc1ccccc1O`, the inhibition is reported as 53.9% (active).
For `O=C(CCc1ccccc1)Nc1cccc(-c2nnc(-c3ccco3)o2)c1`, the inhibition was 56.8% (active).
In the case of `O=C(O)C1C2C=CC(O2)C1C(=O)NCCc1cccc(Cl)c1` (stereo not given), the inhibition is reported as 70.5% (active).
With `O=C(/C=C/c1ccco1)Nc1ccc(Oc2ccccc2)cc1` the inhibition was 52.3% (active).
`c1ccc(C(=NNc2nc3ccccc3s2)c2ccccn2)cc1` was tested, and the inhibition was 53.9% (active).
For `CSc1nc(-c2ccccc2)nc(C(Cl)Cl)n1`, the inhibition was 58.9% (active).
With `COc1cccc(NC(=O)[C@H](Cc2c[nH]c3ccccc23)NC(=O)[C@@H]2Cc3ccccc3CN2)c1` the inhibition was 49.5% (active).
With `COc1ccc(CNC(=O)COc2ccccc2C(=O)c2cnn(-c3ccccc3)c2)cc1OC` the inhibition was 54% (active).
`O=C(O)c1ccc(NC(=O)c2cn(-c3ccccc3)nc2-c2ccc(Cl)cc2)cc1` was tested, and the inhibition was 73.7% (active).
In the case of `O=C(NNC(=S)NC(=O)c1cn(-c2ccccc2)nc1-c1ccccc1)c1ccncc1`, the inhibition is reported as 49.8% (active).
